# Measured values gathered from unrelated publications.
# Target: Platelet-derived growth factor receptor beta (PDGFRB, Homo sapiens, UniProt P09619)
Structure (SMILES),observed,mode,method,concentration,quantity,result
O=C(NCCCC1CCCCC1)c1ccc(CNC(=O)c2cnn(-c3ccccc3)c2C(F)(F)F)cc1,cell-free assay,,competition with immobilised ligand,0.1 µM,remaining binding,100%
CS(=O)(=O)Nc1cccc(-c2csc(NC(=O)CSc3nc4nccnc4c(=O)n3CCc3ccccc3)n2)c1,enzyme activity,inhibitor,,10 µM,inhibition,7%
COc1cc2nccc(Oc3ccc(NC(=O)c4c5n(n(-c6ccc(F)cc6)c4=O)CCCC5)cc3)c2cc1OC,enzyme activity,inhibitor,,0.1 µM,inhibition,6%
CC(C)(C)c1nc2c(s1)c1nc(N)ncc1c1ccc(NS(=O)(=O)c3c(F)cccc3F)c(F)c12,enzyme activity,inhibitor,radiometric,1 µM,remaining activity,105%
O=c1c2ccccc2[nH]c(=S)n1CCN1CCC(=C(c2ccc(F)cc2)c2ccc(F)cc2)CC1,enzyme activity,inhibitor,,0.5 µM,remaining activity,112%
O=C(Nc1cnn(-c2csc(C(=O)NC3COC3)c2)c1)Nc1ccccc1Cl,enzyme activity,inhibitor,,5 µM,remaining activity,107%
CCCOc1ccc(OC)c(F)c1C(=O)c1ccc(C(=O)N[C@@H]2CNC[C@H]2NC(=O)c2ccc3[nH]ncc3c2)cc1,enzyme activity,inhibitor,,10 µM,remaining activity,74%
Cn1nc(C(F)(F)F)cc1-c1cnc(N2CCc3cc(S(=O)(=O)Nc4c(F)cc(Cl)cc4F)cc(N4CCCC4=O)c32)nc1,cell-free assay,,competition with immobilised ligand,1 µM,remaining binding,90%
O=C1NC(=O)c2cc(Nc3ccc(F)cc3)c(Nc3ccc(F)cc3)cc21,cell-free assay,,,0.5 µM,remaining signal,93.9%
Cc1noc([C@H]2C[C@@H](c3ccc(C(F)(F)F)cc3)CN(C(=O)N3CCS(=O)(=O)C3)C2)n1,cell-free assay,,competition with immobilised ligand,1 µM,remaining binding,100%
Oc1ccc(-c2nc(-c3ccncc3)c(-c3ccc(F)cc3)[nH]2)cc1,cell-free assay,,,0.5 µM,remaining signal,104%
CC(C)c1ccc(NC(=O)c2cccs2)c(-c2nc3ccccc3[nH]c2=O)c1,enzyme activity,inhibitor,,1 µM,activity vs control,105%
Cc1cc(NC(=O)c2cccc3cc(-c4cccc5[nH]nc(N)c45)ccc23)ccc1F,enzyme activity,inhibitor,,0.1 µM,activity vs control,101%
Cc1[nH]c(/C=C2\C(=O)Nc3ccc(F)cc32)c(C)c1C(=O)N[C@H]1CCN(C(=O)N(C)C)C1,enzyme activity,inhibitor,,0.1 µM,remaining activity,97%
Fc1cccc(-n2cnc3c(NCc4nc5c(F)c(F)ccc5[nH]4)nc(N4CCOCC4)nc32)c1,binding,,competition with immobilised ligand,10 µM,binding vs control,91%
O=C(Nc1ccc(Oc2ccc(F)cc2)cc1)N1CCc2ncccc2[C@H]1c1ccc(F)cc1,cell-free assay,,competition with immobilised ligand,1 µM,remaining binding,100%
O=C1Nc2ccc(Cl)cc2C1=Cc1cc(Cl)c(O)c(Cl)c1,cell-free assay,,,0.5 µM,remaining signal,76.9%
Cn1nc(C(=O)NCc2ccc(C(=O)O)cc2)cc1-c1ccc2[nH]ccc2c1,cell-free assay,,competition with immobilised ligand,0.1 µM,remaining binding,96%
CN(C)c1ccc(C=C2C(=O)Nc3ccccc32)cc1,enzyme activity,inhibitor,,0.5 µM,remaining activity,85.8%
Cc1cnc(NC2CCOCC2)nc1-n1cnc(C(=O)NC(CN)c2cc(F)cc(Cl)c2)c1 (centres unmarked),enzyme activity,inhibitor,radiometric,1 µM,remaining activity,92%
N#CCCc1ccc2c(c1)-c1[nH]c3ccc([N+](=O)[O-])cc3c1CC(=O)N2,cell-free assay,,,0.5 µM,remaining signal,83.9%
CN(C)c1ncnc(-c2ccc3nc(Nc4cc(CN5CCN(C(=O)CC(F)(F)F)CC5)ccn4)[nH]c3c2)c1Cl,cell-free assay,,competition with immobilised ligand,1 µM,remaining binding,100%
CCN(CC)CCNC(=O)c1c(C)[nH]c(/C=C2\C(=O)Nc3ccc(Cl)cc32)c1C,enzyme activity,inhibitor,,0.5 µM,remaining activity,9.28%
Nc1ncnc2occ(-c3ccc(NC(=O)Nc4cc(C(F)(F)F)ccc4F)cc3)c12,enzyme activity,inhibitor,,20 µM,remaining activity,0%
CCCOc1ccc([C@@H]2[C@@H](C(=O)O)[C@H](c3ccc4c(c3)OCO4)CN2CC(=O)Nc2c(CC)cccc2CC)cc1,cell-free assay,,competition with immobilised ligand,1 µM,remaining binding,100%
COc1cc2ncnc(Nc3ccc(Oc4ccccc4)cc3C)c2cc1OC,enzyme activity,inhibitor,,1 µM,inhibition,2%
O=c1nc(-c2ccccn2)sc2ccccc12,cell-free assay,,competition with immobilised ligand,1 µM,remaining binding,83%
CC/C(=N\NC(=O)NCc1cccc(O)c1)c1ccc(O)c(C)c1O,enzyme activity,inhibitor,,0.1 µM,inhibition,4.5%
Cc1ccc(Nc2nccc(N(C)c3ccc4c(C)n(C)nc4c3)n2)cc1S(N)(=O)=O,enzyme activity,inhibitor,,0.3 µM,inhibition,64%
